The values below come from paper PMC2908238 (Journal of neurochemistry, 2010).

Series [1] can be described thus: Electron microscopy, morphology of assemblies. Particulars: EM, 10 µM peptide, pH 7.4, 25°C, agitation 200 rpm; for Morphology after 72 h of incubation: 72 h (Aβ40 analogues). The class given is physicochemical. Put shortly: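 Peptide from HFIP films, dissolved in 60 mM NaOH, diluted with water, sonicated 1 min, adjusted to 10 µM in 20 mM sodium phosphate pH 7.4; incubated 25°C with 200 rpm orbital shaking. Aliquots adsorbed 20 min on glow-discharged carbon-coated Formvar grids, wicked, fixed 2.5% glutaraldehyde 4 min, stained 1% uranyl acetate 3 min, air-dried; transmission EM.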

For series [2] the following is noted: 5 µM, 37°C, without agitation, ref Ciccotosto et al. 2004; cited from earlier work.
The next series in a line: Dynamic light scattering. Particulars: 10 µM peptide, pH 7.4, filtered 20 nm, quiescent incubation. In kind it is physicochemical. Put shortly: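 HFIP-treated peptide films dissolved in 60 mM NaOH, diluted with water, sonicated 1 min, then brought to 10 µM in 20 mM sodium phosphate, pH 7.4. Passed through 20-nm filter before first reading; kept at room temperature, no agitation, up to 14 days. 633-nm He-Ne laser, 90° scattering, multitau correlator; size distribution from regularization deconvolution. Representative of two independent experiments.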

Regarding “[Val^35]Aβ40: Aβ40 analogue with Met^35 substituted by Val”, in series [1], the “Morphology after 72 h of incubation” value was “mixture of oligomers and fibrils”.

As to “Aβ40: wild-type amyloid β-protein, 40-residue alloform, synthesized by Fmoc chemistry”, the “Morphology after 72 h of incubation” value in series [1] is on record as “did not change”.

In the case of “Aβ42: wild-type amyloid β-protein, 42-residue alloform, synthesized by Fmoc chemistry”, the “Morphology after 24 h of incubation” value in series [1] (24 h (Aβ42 analogues)) is recorded as “abundant fibrils”. For the same substance, the “Morphology initially and after 72 h of incubation” value in series [2] is listed as “non-fibrillar morphology”. In the series “Dynamic light scattering” (7 days), the “DLS intensity spikes (fibril formation) after 7 days” value is listed as “no intensity spikes”. The “Hydrodynamic radius (RH) of particles after 7 days” value in “Dynamic light scattering” (DLS, 7 days) is on record as “the same distribution”. In addition, in “Dynamic light scattering” (DLS, 14 days), the “Hydrodynamic radius (RH) of particles after 14 days” value is 100–200 nm.
